ChEMBL document CHEMBL4270573, “Novel nicotinoyl pyrazoline derivates bearing N-methyl indole moiety as antitumor agents: Design, synthesis and evaluation” (Eur J Med Chem, 2018)
Active and inactive are the calls of the source. The calls are words filed in the database; no cut-off is given here.

Legend:
MCF7 = assay: Growth inhibition of human MCF7 cells after 48 hrs by MTT assay; format: functional; conditions: MCF7, 48 h
Summary of the method: (§1)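 Proliferation read-out; GI50 taken as the concentration giving 50% reduction of cancer cell proliferation.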

A549 = assay: Growth inhibition of human A549 cells after 48 hrs by MTT assay; format: functional; conditions: A549, 48 h; summary of the method: as §1
HepG2 = assay: Growth inhibition of human HepG2 cells after 48 hrs by MTT assay; format: functional; conditions: HepG2, 48 h; summary of the method: as §1
HeLa [1] = assay: Growth inhibition of human HeLa cells after 48 hrs by MTT assay; format: functional; summary of the method: as §1
[2] = Cytotoxicity against HEK293T cells assessed as reduction in cell viability after 48 hrs by MTT assay; format: cell-based, HEK-293T; conditions: human
[3] = Inhibition of porcine brain tubulin polymerization measured over 30 mins; parameters: species or system Sus scrofa
HeLa [4] = assay: Antitumor activity against human HeLa cells xenografted in nude mouse assessed as tumor volume at 10 mg/kg, ip after 14 days (reference value: 2292.17 mm3); format: functional
HeLa [5] = assay: Antitumor activity against human HeLa cells xenografted in nude mouse assessed as tumor weight at 10 mg/kg, ip after 14 days (reference value: 1.54 g); format: functional
Bos taurus = species on record: Bos taurus; assay: Inhibition of colchicine binding to calf brain tubulin preincubated for 1 hr followed by colchicine addition measured after 1 hr by UPLC-MS/MS analysis
HeLa [6] = assay: Antitumor activity against human HeLa cells xenografted in nude mouse assessed as necrosis of tumor cells at 10 mg/kg, ip after 14 days by hematoxylin and eosin staining based microscopic analysis; format: functional, organism-based
Summary of the method: (§2)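 Excised tumours and heart, liver, kidney and spleen were H&E-stained and examined microscopically. Tumour scoring covered cell arrangement and necrosis. Organ scoring covered inflammatory infiltration, edema, necrosis and cell morphology.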

HeLa [7] = assay: Antitumor activity against human HeLa cells xenografted in nude mouse assessed as loose and irregular arrangement of tumor cells at 10 mg/kg, ip after 14 days by hematoxylin and eosin staining based microscopic analysis; format: functional, organism-based; summary of the method: as §2
Tubulin (Homo sapiens) [8] = molecular target: T1, Tubulin (Homo sapiens) (UniProt P68371+Q9H4B7+P0DPH7+P68366+Q13509+Q71U36+P04350+Q3ZCM7+P07437+P68363+Q9BQE3+Q6PEY2+Q13885+Q9BVA1+Q9BUF5); assay: Inhibition of tubulin polymerization in human HepG2 cells assessed as abnormal microtubule network formation at 0.04 uM after 12 hrs by DAPI staining based immunofluorescence confocal laser scanning microscopic analysis; format: cell-based
Tubulin (Homo sapiens) [9] = molecular target: T1, Tubulin (Homo sapiens); assay: Inhibition of tubulin polymerization in human HeLa cells assessed as abnormal microtubule network formation at 0.04 uM after 12 hrs by DAPI staining based immunofluorescence confocal laser scanning microscopic analysis; format: cell-based

| Structure (SMILES) | GI50 (MCF7) [µM] | GI50 (A549) [µM] | GI50 (HepG2) [µM] | GI50 (HeLa [1]) [µM] | IC50 [3] [µM] | inhibition (Tubulin (Homo sapiens) [8]) | inhibition (Tubulin (Homo sapiens) [9]) | CC50 at 48 h [2] [µM] | Activity (HeLa [4]) [mm3] | Activity (HeLa [5]) [g] | inhibition (Bos taurus) | Activity (HeLa [6]) | Activity (HeLa [7]) |
| --- | --- | --- | --- | --- | --- | --- | --- | --- | --- | --- | --- | --- | --- |
| COc1ccc(/C=C\c2cc(OC)c(OC)c(OC)c2)cc1O [COMBRETASTATIN A4] | 0.14 | 0.31 | 0.17 | 0.092 | 2.1 |  |  | > 300 | 918.61 | 0.59 | Active | Active | Active |
| COc1ccc(C2=NN(C(=O)c3cccnc3)C(c3cn(C)c4ccc(Br)cc34)C2)cc1OC (configuration not stated) | 1.17 | 2.38 | 2.45 | 2.09 | 5.6 |  |  | > 300 |  |  |  |  |  |
| Cn1cc(C2CC(c3ccc(Br)cc3)=NN2C(=O)c2cccnc2)c2cc(Br)ccc21 (configuration not stated) | 11.8 | > 10 | 6.91 | > 10 | 18.4 |  |  | > 300 |  |  |  |  |  |
| COc1ccc(C2=NN(C(=O)c3ccncc3)C(c3cn(C)c4ccc(Br)cc34)C2)cc1OC (configuration not stated) | > 10 | 4.25 | > 10 | > 10 | 17.8 |  |  | > 300 |  |  |  |  |  |
| Cn1cc(C2CC(c3ccccc3)=NN2C(=O)c2ccncc2)c2ccccc21 (configuration not stated) | 1.11 | 0.99 | 0.63 | 0.59 | > 40 |  |  | 97.3 |  |  |  |  |  |
| COc1ccc2c(c1)c(C1CC(c3ccccc3)=NN1C(=O)c1cccnc1)cn2C (configuration not stated) | 1.16 | > 10 | 5.11 | 3.59 | 4.3 |  |  | > 300 |  |  |  |  |  |
| COc1cc(C2=NN(C(=O)c3cccnc3)C(c3cn(C)c4ccc(Br)cc34)C2)cc(OC)c1OC (configuration not stated) | > 10 | > 10 | > 10 | > 10 | > 40 |  |  | 131 |  |  |  |  |  |
| COc1cc(C2=NN(C(=O)c3ccc(C)nc3)C(c3cn(C)c4ccccc34)C2)cc(OC)c1OC (configuration not stated) | 0.18 | 0.23 | 0.31 | 0.21 | 2.3 |  |  | > 300 |  |  |  |  |  |
| Cn1cc(C2CC(c3ccccc3)=NN2C(=O)c2ccc(Cl)nc2)c2ccccc21 (configuration not stated) | 9.25 | 8.46 | 7.91 | 8.31 | 31.7 |  |  | > 300 |  |  |  |  |  |
| Cn1cc(C2CC(c3ccccc3)=NN2C(=O)c2cccnc2)c2cc(Br)ccc21 (configuration not stated) | 1.52 | 1.6 | 2.52 | 1.73 | 3.4 |  |  | > 300 |  |  |  |  |  |
| COc1cccc(C2=NN(C(=O)c3cccnc3)C(c3cn(C)c4ccc(OC)cc34)C2)c1 (configuration not stated) | 0.81 | 1.02 | 0.91 | 1.27 | 2.1 |  |  | 125 |  |  |  |  |  |
| COc1ccc2c(c1)c(C1CC(c3ccc(Br)cc3)=NN1C(=O)c1ccc(OC)nc1)cn2C (configuration not stated) | 6.96 | > 10 | > 10 | > 10 | 19.3 |  |  | > 300 |  |  |  |  |  |
| Cn1cc(C2CC(c3ccccc3)=NN2C(=O)c2cccnc2Cl)c2ccccc21 (configuration not stated) | > 10 | > 10 | > 10 | > 10 | > 40 |  |  | > 300 |  |  |  |  |  |
| COc1ccc(C(=O)N2N=C(c3ccccc3)CC2c2cn(C)c3ccccc23)cn1 (configuration not stated) | 4.31 | 3.04 | 3.13 | 3.98 | 9.7 |  |  | > 300 |  |  |  |  |  |
| COc1ccc(C2=NN(C(=O)c3cccnc3)C(c3cn(C)c4ccc(Br)cc34)C2)cc1 (configuration not stated) | 1.56 | 1.19 | 0.54 | 0.89 | 4.5 |  |  | > 300 |  |  |  |  |  |
| Cn1cc(C2CC(c3ccc(F)cc3)=NN2C(=O)c2cccnc2)c2cc(Br)ccc21 (configuration not stated) | 0.48 | 1.38 | 0.48 | 0.63 | 5.2 |  |  | > 300 |  |  |  |  |  |
| COc1ccc(C2=NN(C(=O)c3ccc(OC)nc3)C(c3cn(C)c4ccc(OC)cc34)C2)cc1 (configuration not stated) | 0.56 | 0.45 | 0.23 | 0.18 | 2.3 |  |  | > 300 |  |  |  |  |  |
| COc1ccc2c(c1)c(C1CC(c3ccccc3)=NN1C(=O)c1ccc(OC)nc1)cn2C (configuration not stated) | 0.99 | 1.11 | 1.33 | 1.1 | 2.9 |  |  | > 300 |  |  |  |  |  |

Further lines, with some results ahead:

| GI50 (MCF7) [µM] | GI50 (A549) [µM] | GI50 (HepG2) [µM] | GI50 (HeLa [1]) [µM] | IC50 [3] [µM] | inhibition (Tubulin (Homo sapiens) [8]) | inhibition (Tubulin (Homo sapiens) [9]) | Structure (SMILES) | CC50 at 48 h [2] [µM] | Activity (HeLa [4]) [mm3] | Activity (HeLa [5]) [g] | inhibition (Bos taurus) | Activity (HeLa [6]) | Activity (HeLa [7]) |
| --- | --- | --- | --- | --- | --- | --- | --- | --- | --- | --- | --- | --- | --- |
| 7.2 | > 10 | 4.63 | > 10 | 26.7 |  |  | Cn1cc(C2CC(c3ccccc3)=NN2C(=O)c2cccnc2)c2ccccc21 (configuration not stated) | > 300 |  |  |  |  |  |
| 0.13 | 0.47 | 0.19 | 0.34 | 1.9 |  |  | COc1cccc(C2=NN(C(=O)c3ccc(OC)nc3)C(c3cn(C)c4ccc(OC)cc34)C2)c1 (configuration not stated) | > 300 |  |  |  |  |  |
|  |  |  |  |  | inactive | inactive | CC(=O)O[C@H]1C(=O)[C@@]2(C)[C@H]([C@H](OC(=O)c3ccccc3)[C@]3(O)C[C@H](OC(=O)[C@H](O)[C@@H](NC(=O)c4ccccc4)c4ccccc4)C(C)=C1C3(C)C)[C@]1(OC(C)=O)CO[C@@H]1C[C@@H]2O |  |  |  |  |  |  |
| > 10 | > 10 | > 10 | > 10 | > 40 |  |  | COc1ccc2c(c1)c(C1CC(c3cc(OC)c(OC)c(OC)c3)=NN1C(=O)c1ccc(OC)nc1)cn2C (configuration not stated) | > 300 |  |  |  |  |  |
| 3.71 | 3.39 | 2.08 | 2.26 | 15.6 |  |  | COc1ccc2c(c1)c(C1CC(c3ccc(Cl)cc3)=NN1C(=O)c1ccc(OC)nc1)cn2C (configuration not stated) | > 300 |  |  |  |  |  |
| 4.01 | 1.19 | 1.22 | 2.39 | 13.2 |  |  | Cc1ccc(C(=O)N2N=C(c3ccccc3)CC2c2cn(C)c3ccccc23)cn1 (configuration not stated) | 154 |  |  |  |  |  |
| 0.48 | 0.71 | 0.22 | 0.41 | 2.6 |  |  | COc1ccc2c(c1)c(C1CC(c3ccc(F)cc3)=NN1C(=O)c1ccc(OC)nc1)cn2C (configuration not stated) | > 300 |  |  |  |  |  |
| 8.1 | 7.65 | 5.8 | 5.2 | 19.4 |  |  | Cn1cc(C2CC(c3ccc(Cl)cc3)=NN2C(=O)c2cccnc2)c2cc(Br)ccc21 (configuration not stated) | > 300 |  |  |  |  |  |
